Screens: PubChem, several laboratories
VLA-4 inh = inhibition in a human VLA-4 binding assay | P13612 | VLA-4 expressing cells, ligand binding flow cytometry | inhibition, % (about 7 µM as worked out from the volumes in the protocol) | 0.2% of 330,000 active | AID 2557; in the data active = inhibition above about 50%
Target sequence (P13612 whole entry, looked up): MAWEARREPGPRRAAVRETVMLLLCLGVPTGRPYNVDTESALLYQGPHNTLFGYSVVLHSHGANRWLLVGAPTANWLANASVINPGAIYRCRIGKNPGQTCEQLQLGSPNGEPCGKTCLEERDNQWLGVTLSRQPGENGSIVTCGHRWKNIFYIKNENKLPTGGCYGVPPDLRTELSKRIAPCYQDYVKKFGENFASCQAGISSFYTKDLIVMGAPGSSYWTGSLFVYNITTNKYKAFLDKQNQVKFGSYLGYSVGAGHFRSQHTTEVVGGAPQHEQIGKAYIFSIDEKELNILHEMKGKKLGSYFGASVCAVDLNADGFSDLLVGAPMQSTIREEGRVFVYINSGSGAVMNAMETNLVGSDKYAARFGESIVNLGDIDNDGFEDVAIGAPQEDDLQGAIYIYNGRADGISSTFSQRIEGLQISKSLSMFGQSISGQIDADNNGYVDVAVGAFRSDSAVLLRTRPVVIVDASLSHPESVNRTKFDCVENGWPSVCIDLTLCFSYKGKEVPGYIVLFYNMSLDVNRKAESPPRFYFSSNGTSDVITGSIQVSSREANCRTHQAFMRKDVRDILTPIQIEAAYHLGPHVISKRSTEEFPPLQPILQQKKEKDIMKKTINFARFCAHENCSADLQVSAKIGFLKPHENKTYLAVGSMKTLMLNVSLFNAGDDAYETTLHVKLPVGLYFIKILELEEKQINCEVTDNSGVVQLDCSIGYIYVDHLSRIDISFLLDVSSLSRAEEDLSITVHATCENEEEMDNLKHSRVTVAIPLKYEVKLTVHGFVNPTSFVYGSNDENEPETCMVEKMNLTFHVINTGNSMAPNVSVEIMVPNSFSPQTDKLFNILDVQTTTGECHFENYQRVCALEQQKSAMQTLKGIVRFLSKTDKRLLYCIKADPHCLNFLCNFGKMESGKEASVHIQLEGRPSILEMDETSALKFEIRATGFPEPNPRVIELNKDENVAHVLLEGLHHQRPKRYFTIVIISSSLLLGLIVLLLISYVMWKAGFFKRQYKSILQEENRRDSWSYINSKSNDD
T cell modulator = modulates CD8 T cell binding to vesicles | response (vesicle binding), % at 7 µM | 2C CD8+ T cell-vesicle binding, flow cytometry; active compounds read low | 0.068% of 330,000 active;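 active = response, share of CD8 T cells binding vesicles, and their 90th percentile fluorescence all below set limits, cut at about 80% in these data, passing the limit was not always enough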;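 also: values below 100% mean blocked vesicle binding to the CD8+ T cells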
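Also added: QL9-peptide-loaded Drosophila micro-vesicles bearing Ld, ICAM-1 and B7-1; Test system: purified 2C TCR transgenic mouse naive CD8+ T cells; Measured by: cytometric PE anti-B7-1 and Alexa647 anti-CD8 signals after 1% paraformaldehyde fixation; Timing: binding step 1.5 h, 37 °C, antibody labelling 20 min, ice.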
CHT inh = human CHT choline transport inhibition; Q9GZV3; CHT-expressing cells, membrane potential dye, choline response; active compounds read low; B-score at 10 µM; 0.86% of 310,000 active;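 active = B-score over 3 SD under the library average, and starting fluorescence ratio not unusually high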;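 also: choline stimulus applied at its EC90 after an EC20 pre-addition; B-score computed on integrated fluorescence ratio after choline addition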
CHT PAM = human CHT allosteric activation | 0.49% of 310,000 active | B-score at 10 µM | Q9GZV3 | CHT-expressing cells, membrane potential dye, choline EC20; active compounds read high; LV-AA mutant CHT in HEK293 cells;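 active = initial fluorescence not abnormally high and integrated response B-score, plate-corrected, over 3 SD above library mean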
VLA-4 allo CP = human VLA-4 allosteric modulation in cherry picked compounds; shares compounds with VLA-4 inh; U937 cells, HUTS-21 LIBS mAb binding, flow cytometry; LDV ligand present at threefold Kd; inhibition, % at 6.7 µM; 2% of 1,300 active; in the data active = inhibition above about 40%
Numbers stand for hits; n = inactive; x = no result given; ! = a repeat was not active. Compounds with a hit are over-represented: about 1.5% of the library has one in this group of screens.

SMILES | VLA-4 inh | T cell modulator | CHT inh | CHT PAM | VLA-4 allo CP
COc1ccc(-c2cn3c(C)c(C(=O)Nc4ccncc4)sc3n2)cc1 | n | n | n | n | x
O=C(CSc1nnc(CNC(=O)c2c(F)cccc2Cl)o1)NCc1ccccc1 | n | n | n | n | x
Cc1ccc(-n2nc3c(c2NC(=O)c2ccc4c(c2)OCO4)CS(=O)C3)c(C)c1 (centres undefined) | n | n | n | n | x
O=C(COC(=O)/C=C/c1ccc(S(=O)(=O)N2CCc3ccccc32)cc1)NC1CCS(=O)(=O)C1 (centres undefined) | n | n | n | n | x
Cc1noc(NS(=O)(=O)c2ccc(NC(=O)CCCOc3ccc(Cl)cc3Cl)cc2)c1C | n | n | n | n | x
Cc1cc(N2CCOCC2)nc(N)n1 | n | n | n | n | x
COc1ccc(NC(=O)CNC(=O)C2CCCCC2)cc1OC | n | n | x | x | x
CCOC(=O)c1sc2nc(C)nc(N3CCN(S(=O)(=O)c4ccccc4)CC3)c2c1C | n | n | x | x | x
CC(C)C(NS(=O)(=O)c1cccs1)C(=O)N1CCC(C(N)=O)CC1 (centres undefined) | n | n | x | x | x
CCc1ccc(OCc2nnc(SCC(=O)Nc3cccc(C(=O)N4CCOCC4)c3)o2)cc1 | n | n | n | n | n
CCc1ccccc1NC(=O)C1CCN(S(=O)(=O)c2ccc3c(c2)N(C(C)=O)CCO3)CC1 | n | n | n | n | x
CCN(CC)C(=O)CSc1nc2c(c(-c3cccnc3)c1C#N)CCCC2 | n | n | n | n | x
CC(/C=C1\SC(=S)N(NS(=O)(=O)c2ccc(C)cc2)C1=O)=C\c1ccccc1 | n | n | n | n | x
CCCCn1cnc2c(oc3nc4c(cc32)CCCC4)c1=O | n | n | n | n | x
O=C(COc1ccc(/C=N/NC(=O)c2cc3ccccc3o2)cc1Cl)Nc1ccccc1 | 78.3 | n | n | n | 61.2
CCCN(CC(=O)Nc1ccccc1C)C(=O)C1CCCN(C(=O)c2ccc(Cl)cc2)C1 (centres undefined) | 50.3 | n | x | x | n
CC(C)Cn1c(N)c(C(=O)CSc2nnc(-c3ccco3)n2C)c(=O)n(C)c1=O | 53 | n | x | x | n
O=C1c2ccccc2C(=O)c2c1ccc(C(=O)N1CCCCC1)c2NCCO | n | n | n | n | x
Cc1ccc(CNC(=O)CN2C(=O)CSc3ccc(S(=O)(=O)N4CCC(C)CC4)cc32)cc1 | n | n | n | n | x
CSCCCN1CCCC(CO)(Cc2ccccc2F)C1 (centres undefined) | n | n | n | n | x
O=C(CC1SCCNC1=O)Nc1ccccc1Cl (centres undefined) | 58.9 | n | n | n | n
Cc1ccc2oc(-c3ccccc3)nc2c1 | 94 | n | n | n | n
CCOc1ccc(NC(=O)CN(c2cc(C)cc(C)c2)S(=O)(=O)c2c(C)noc2C)cc1 | 53.4 | n | n | n | n
CCOc1cc(CNCCCN2CCOCC2)cc(Br)c1OCc1ccccc1Cl | 56 | n | n | n | n
C=CCn1c(SCC(=O)Nc2nc(C)cs2)nnc1C(C)NC(=O)c1ccccc1Cl (centres undefined) | 54.4 | n | n | n | n
SMILES | VLA-4 inh | T cell modulator | CHT inh | CHT PAM | VLA-4 allo CP
COCC(=O)N(Cc1cc2cccc(C)c2[nH]c1=O)c1ccccc1 | n | n | n | n | x
Cc1ccc(S(=O)(=O)N2[C@@H](c3cccc(C)c3)C(C(=O)O)=C[C@H]2C(C)(C)C)cc1 | n | n | x | x | n
O=[N+]([O-])c1ccc(CCn2ccnc2)cc1 | n | n | n | n | n
COc1ccc(C(=O)c2ccc(Cl)cc2)cc1 | n | n | n | n | x
CCOc1ccc(S(=O)(=O)N(C)CC(=O)NCc2ccccn2)cc1Cl | n | n | n | n | x
Cc1ccc([N+](=O)[O-])cc1N(CC(=O)N1CCCCC1)S(C)(=O)=O | 52.6 | n | n | n | n
O=C(OCC(=O)N1CCc2ccccc21)c1ccncc1 | n | n | x | x | x
CCN(CC)CCCN(C(=O)c1ccco1)c1nc(-c2ccc(C)cc2)cs1 | n | n | n | n | x
O=C(Nc1nc(-c2nc3ccccc3s2)cs1)c1ccco1 | 78.2 | n | n | n | n
O=C(CCn1nnnc1CN1CCOCC1)N1CCC(c2cccc(Cl)c2)C1 (centres undefined) | n | n | n | n | x
COC(=O)c1ccc(NC(=O)c2sc3nc(-c4ccccc4)cn3c2C)cc1 | 52 | n | n | n | n
CCC(Sc1ccc2nnc(-c3ccc(OC)c(OC)c3)n2n1)C(=O)O (centres undefined) | n | n | n | n | n
COc1ccc(S(=O)(=O)/N=C2/NC(=O)/C(=C\c3cc(OC)c(OC)cc3[N+](=O)[O-])S2)cc1 | n | n | n | n | x
COc1ccccc1OCC(O)CN1CCN(CC(=O)Nc2c(C)cccc2C)CC1 (centres undefined) | 50.7! | n | n | n | n
Cc1ccc(CCCNC(=O)C2CCC(=O)N(Cc3cccc(F)c3)C2)cc1 (centres undefined) | n | n | n | n | x
O=C(c1cc(Br)ccc1Cl)N1CCN(c2ccc(N3CCOCC3)nn2)CC1 | 51 | n | n | n | n
COc1ccc(S(=O)(=O)N2CCOCC2)cc1NC(=O)CSc1nnc2ccccn12 | n | n | n | n | x
COc1ccc(-c2csc(Nc3cccnc3)n2)cc1OC | n | n | n | n | x
CCN(CC)CCNC(=S)Nc1ccc2nc(N3CCCC3)cc(C)c2c1 | n | n | n | n | x
COc1cccc(NC(=O)CN(C)C(C)C(=O)N2CCCCC2)c1 (centres undefined) | n | n | x | x | x
O=C(O)c1ccc(CSc2nnc(-c3ccncc3)n2-c2ccc(Cl)cc2)cc1 | n | n | n | n | x
COc1cc(C(=O)OCC(=O)N2CCOCC2)c([N+](=O)[O-])cc1OC | n | n | n | n | x
O=C(NNC(=O)c1ccccc1[N+](=O)[O-])c1csc(N2CCOCC2)n1 | n | n | n | n | x
COc1ccc(-c2sc3ccc(OC)cc3c2-c2ccc(OC)nc2)cc1 | n | n | x | x | x
CC(C)C[C@H](NC(=O)C1CCN(S(=O)(=O)c2ccccc2)CC1)C(=O)NCc1ccncc1 | n | n | n | n | x
SMILES | VLA-4 inh | T cell modulator | CHT inh | CHT PAM | VLA-4 allo CP
O=C(c1ccc(Cl)c(NC2=NC3CS(=O)(=O)CC3S2)c1)N1CCN(c2ccc(F)cc2)CC1 (centres undefined) | n | n | n | n | n
N#Cc1c2c(c(-n3cnc4ccccc43)n3c1nc1ccccc13)CCC2 | 93.7 | n | n | n | n
CC(C)(C)c1cc(NCCCn2ccnc2)n2ncc(-c3ccccc3)c2n1 | n | n | n | n | x
CC12CC(O)C3c4ccc(O)cc4CCC3C1CCC2=O (centres undefined) | n | n | n | n | x
Cn1c2ccc(F)cc2c2ncn(Cc3ccco3)c(=O)c21 | x | n | n | n | x
Cc1ccc2c(c1)c1c(n2CC(O)CNC2CCCCC2)CCCC1 (centres undefined) | 51.8 | n | n | n | n
CCCCn1c(N)c(N(CCOC)C(=O)c2c(CC)noc2C)c(=O)[nH]c1=O | n | n | x | x | x
CC1(NC(=O)c2cccc(S(=O)(=O)N3CCN(c4ccc(F)cc4)CC3)c2)CCS(=O)(=O)C1 (centres undefined) | n | n | n | n | x
CC(C(=O)N1CCc2ccccc2C1)N1C(=O)c2ccccc2C1=O (centres undefined) | n | n | n | n | x
